Laboratory results published in ChEMBL document CHEMBL1144562, “Synthesis of a new class of 2-anilino substituted nicotinyl arylsulfonylhydrazides as potential anticancer and antibacterial agents” (2007).
Values after ≈ are worked out from the molar mass of the structure shown.

Tests used:
Type in all cases: functional
NCI-H460 = assay: Antitumor activity against NCI-H460 cells; details: Homo sapiens, read-out: Log TGI (converted)
EKVX = assay: Antitumor activity against EKVX cells; details: Homo sapiens
DU-145 = assay: Antitumor activity against DU145 cells; details: Homo sapiens
786-0 = assay: Antitumor activity against 786-0 cells; details: Homo sapiens
[1] = tested on: Staphylococcus epidermidis; assay: Antibacterial activity against Staphylococcus epidermidis MTCC 435 after 18 hrs; details: MTCC 435, 18 h
Summary of the method: (§1)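 Disc diffusion (Kirby–Bauer) on Mueller-Hinton agar inoculated with fresh bacteria at 1-5 × 10^4 cfu mL-1. Compounds were dissolved in DMF at a range of concentrations, and discs were placed in triplicate. Plates were incubated at 30 °C for 18 h. MIC was taken as the lowest concentration giving no visible bacterial growth on the plate.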

CCRF-CEM = assay: Antitumor activity against CCRF-CEM cells; details: Homo sapiens
MOLT-4 = assay: Antitumor activity against MOLT4 cells; details: Homo sapiens
CAKI-1 = assay: Antitumor activity against CAKI1 cells; details: Homo sapiens
TK-10 = assay: Antitumor activity against TK10 cells; details: Homo sapiens
Summary of the method: (§2)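 Tested in the NCI 60-human-tumour-cell-line panel at five concentrations, in 10-fold dilutions from 10^-4 to 10^-8 M. Three parameters were taken from the dose-response data, each as log10 of the molar concentration: GI50 (50% net growth inhibition), TGI (total growth inhibition) and LC50 (50% net cell death).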

SK-MEL-5 = assay: Antitumor activity against SK-MEL-5 cells; details: Homo sapiens; summary of the method: as §2
MDA-MB-231 = assay: Antitumor activity against MDA-MB-231 cells; details: Homo sapiens
SN12C = assay: Antitumor activity against SN12C cells; details: Homo sapiens; summary of the method: as §2
SNB-19 = assay: Antitumor activity against SNB19 cells; details: Homo sapiens; summary of the method: as §2
BT-549 = assay: Antitumor activity against BT549 cells; details: Homo sapiens
Vibrio = assay: Antibacterial activity against Vibrio species after 18 hrs; summary of the method: as §1
SK-OV-3 = assay: Antitumor activity against SKOV3 cells; details: Homo sapiens; summary of the method: as §2
Bacillus subtilis = assay: Antibacterial activity against Bacillus subtilis MTCC 441 after 18 hrs; details: MTCC 441, 18 h; summary of the method: as §1
SF-539 = assay: Antitumor activity against SF539 cells; details: Homo sapiens
PC-3 = assay: Antitumor activity against PC3 cells; details: Homo sapiens
UACC-62 = assay: Antitumor activity against UACC62 cells; details: Homo sapiens; summary of the method: as §2
Pseudomonas aeruginosa = assay: Antibacterial activity against Pseudomonas aeruginosa MTCC 424 after 18 hrs; details: MTCC 424, 18 h; summary of the method: as §1
SF-268 = assay: Antitumor activity against SF268 cells; details: Homo sapiens
SR = assay: Antitumor activity against SR cells; details: Homo sapiens; summary of the method: as §2
[2] = read-out: Log LC50 (the source's name) (converted)

O=C(NNS(=O)(=O)c1ccc(F)cc1)c1cccnc1Nc1ccc(Cl)cc1Cl
TGI (NCI-H460): > 100 µM
GI50 (EKVX): 29.5 µM
LC50 (EKVX): > 100 µM
TGI (EKVX; read-out: Log TGI (converted)): > 100 µM
GI50 (DU-145): 22.9 µM
LC50 (DU-145): > 100 µM
TGI (DU-145; read-out: Log TGI (converted)): 55 µM
GI50 (786-0): 22.9 µM
LC50 (lethal concentration, 50%) (786-0): > 100 µM
TGI (786-0; read-out: Log TGI (converted)): 53.7 µM
MIC [1]: 21 µg/mL (≈ 46.1 µM)
LC50 (CCRF-CEM): > 100 µM
TGI (CCRF-CEM; read-out: Log TGI (converted)): > 100 µM
GI50 (CCRF-CEM; read-out: pGI50 (converted)): 20.9 µM
GI50 (MOLT-4): 22.9 µM
LC50 (MOLT-4): > 100 µM
TGI (MOLT-4; read-out: Log TGI (converted)): > 100 µM
GI50 (CAKI-1): 30.9 µM
LC50 (CAKI-1): > 100 µM
TGI (CAKI-1; read-out: Log TGI (converted)): > 100 µM
GI50 (TK-10): 33.9 µM
LC50 (TK-10): > 100 µM
TGI (TK-10; read-out: Log TGI (converted)): > 100 µM
GI50 (SK-MEL-5): 25.1 µM
LC50 (SK-MEL-5): > 100 µM
TGI (SK-MEL-5; read-out: Log TGI (converted)): 85.1 µM
GI50 (MDA-MB-231): 28.8 µM
LC50 (MDA-MB-231): > 100 µM
TGI (MDA-MB-231; read-out: Log TGI (converted)): > 100 µM
GI50 (SN12C): 17.8 µM
LC50 (SN12C): 57.5 µM
TGI (SN12C; read-out: Log TGI (converted)): 31.6 µM
GI50 (SNB-19): 29.5 µM
CC50 (SNB-19; [2]): > 100 µM
TGI (SNB-19; read-out: Log TGI (converted)): > 100 µM
GI50 (BT-549): 36.3 µM
LC50 (BT-549): > 100 µM
TGI (BT-549; read-out: Log TGI (converted)): 100 µM
MIC (Vibrio): 20 µg/mL (≈ 43.9 µM)
GI50 (SK-OV-3): 38 µM
CC50 (SK-OV-3; [2]): > 100 µM
TGI (SK-OV-3; read-out: Log TGI (converted)): > 100 µM
MIC (Bacillus subtilis): 9 µg/mL (≈ 19.8 µM)
GI50 (SF-539): 26.3 µM
LC50 (SF-539): > 100 µM
TGI (SF-539; read-out: Log TGI (converted)): 74.1 µM
GI50 (PC-3): 14.8 µM
LC50 (PC-3): 69.2 µM
TGI (PC-3; read-out: Log TGI (converted)): 32.4 µM
GI50 (UACC-62): 45.7 µM
LC50 (UACC-62): > 100 µM
TGI (UACC-62; read-out: Log TGI (converted)): > 100 µM
MIC (Pseudomonas aeruginosa): > 25 µg/mL
GI50 (SF-268): 45.7 µM
LC50 (SF-268): > 100 µM
TGI (SF-268; read-out: Log TGI (converted)): > 100 µM
GI50 (SR): 22.9 µM
LC50 (SR): > 100 µM
TGI (SR; read-out: Log TGI (converted)): 67.6 µM
